Data from ChEMBL document CHEMBL1156920, “Structural analogues of schweinfurthin F: probing the steric, electronic, and hydrophobic properties of the D-ring substructure” (Bioorg Med Chem, 2010).

Key:
[1] = Cytotoxicity against human NCI60 cells; assay type: functional
SF-295 [2] = experiment: Cytotoxicity against human SF295 cells after 44 hrs by MTT assay; assay type: functional, cell-based; settings: SF-295, 44 h
Summary of the method: (§1)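 SF-295 cells cultured in RPMI 1640 and A549 cells in F-12, each with 10% FBS, penicillin–streptomycin, amphotericin B and L-glutamine, at 37 °C in 5% CO2. Cells were grown to 60% confluency, then treated for 44 h. Medium was replaced with medium containing 0.06 mg/mL MTT (phenol red-free RPMI for SF-295) for 4 h. Acid/Triton/isopropanol stop solution was added, plates incubated overnight at 37 °C, OD read at 540 and 650 nm, and EC50 calculated.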

A549 = experiment: Cytotoxicity against human A549 cells after 44 hrs by MTT assay; assay type: functional, cell-based; settings: A549, 44 h; summary of the method: as §1
UACC-257 = experiment: Growth inhibition of human UACC257 cells; assay type: functional
SK-MEL-5 = experiment: Growth inhibition of human SK-MEL-5 cells; assay type: functional
SK-MEL-2 = experiment: Growth inhibition of human SK-MEL-2 cells; assay type: functional
M14 = experiment: Growth inhibition of human M14 cells; assay type: functional
Malme-3M = experiment: Growth inhibition of human MALME-3M cells; assay type: functional
LOX IMVI = experiment: Growth inhibition of human LOXIMVI cells; assay type: functional
SNB-75 = experiment: Growth inhibition of human SNB75 cells; assay type: functional
SNB-19 = experiment: Growth inhibition of human SNB19 cells; assay type: functional
SF-539 = experiment: Growth inhibition of human SF539 cells; assay type: functional
SF-295 [3] = experiment: Growth inhibition of human SF295 cells; assay type: functional
SF-268 = experiment: Growth inhibition of human SF268 cells; assay type: functional
KM12 = experiment: Growth inhibition of human KM12 cells; assay type: functional
HCT-15 = experiment: Growth inhibition of human HCT15 cells; assay type: functional
HCT-116 = experiment: Growth inhibition of human HCT116 cells; assay type: functional
NCI-H522 = experiment: Growth inhibition of human NCI-H522 cells; assay type: functional
NCI-H322M = experiment: Growth inhibition of human NCI-H322M cells; assay type: functional
NCI-H23 = experiment: Growth inhibition of human NCI-H23 cells; assay type: functional
NCI-H226 = experiment: Growth inhibition of human NCI-H226 cells; assay type: functional
HOP-92 = experiment: Growth inhibition of human HOP92 cells; assay type: functional
HOP-62 = experiment: Growth inhibition of human HOP62 cells; assay type: functional
EKVX = experiment: Growth inhibition of human EKVX cells; assay type: functional
[4] = Growth inhibition of human […] cells; assay type: functional
MOLT-4 = experiment: Growth inhibition of human MOLT4 cells; assay type: functional
HL-60(TB) = experiment: Growth inhibition of human HL-60(TB) cells; assay type: functional
CCRF-CEM = experiment: Growth inhibition of human CCRF-CEM cells; assay type: functional
SK-OV-3 = experiment: Growth inhibition of human SKOV3 cells; assay type: functional
786-0 = experiment: Growth inhibition of human 786-0 cells; assay type: functional
ACHN = experiment: Growth inhibition of human ACHN cells; assay type: functional
CAKI-1 = experiment: Growth inhibition of human Caki1 cells; assay type: functional
RXF 393 = experiment: Growth inhibition of human RXF393 cells; assay type: functional
SN12C = experiment: Growth inhibition of human SN12C cells; assay type: functional
TK-10 = experiment: Growth inhibition of human TK10 cells; assay type: functional
UO-31 = experiment: Growth inhibition of human UO31 cells; assay type: functional
MCF7 = experiment: Growth inhibition of human MCF7 cells; assay type: functional
NCI/ADR-RES = experiment: Growth inhibition of human NCI/ADR-RES cells; assay type: functional
MDA-MB-435 = experiment: Growth inhibition of human MDA-MB-435 cells; assay type: functional
BT-549 = experiment: Growth inhibition of human BT549 cells; assay type: functional
T47D = experiment: Growth inhibition of human T47D cells; assay type: functional
MDA-MB-468 = experiment: Growth inhibition of human MDA-MB-468 cells; assay type: functional
[5] = read-out: pLC50 (the source's name) (converted)

Work on `COc1cc(/C=C/c2cc(O)c(CCC(C)C)c(O)c2)cc2c1O[C@]1(C)CC[C@@H](O)C(C)(C)[C@H]1C2` yielded a GI50 [1] of 0.29 µM, an EC50 (SF-295 [2]) of 0.4 µM and an EC50 (A549) of 4.2 µM. It also gave a GI50 (UACC-257) of 3.39 µM, an LC50 (UACC-257) of 64.6 µM and a TGI (UACC-257; read-out: pTGI (converted)) of 21.9 µM. The GI50 (SK-MEL-5) was 0.0832 µM, the LC50 (SK-MEL-5) was 4.47 µM and the TGI (SK-MEL-5; read-out: pTGI (converted)) was 1.51 µM. It also gave a GI50 (SK-MEL-2) of 4.47 µM, a TGI (SK-MEL-2; read-out: pTGI (converted)) of 33.1 µM and a GI50 (M14) of 0.245 µM. For the same compound, the CC50 (M14; [5]) was 30.9 µM, the TGI (M14; read-out: pTGI (converted)) was 0.24 µM and the GI50 (Malme-3M) was 1.41 µM. It also gave an LC50 (Malme-3M) of 63.1 µM, a TGI (Malme-3M; read-out: pTGI (converted)) of 12.3 µM and a GI50 (LOX IMVI) of 0.0708 µM. It also gave an LC50 (LOX IMVI) of 5.89 µM, a TGI (LOX IMVI; read-out: pTGI (converted)) of 1.78 µM and a GI50 (SNB-75) of 0.0603 µM. For the same compound, the LC50 (SNB-75) was 39.8 µM, the TGI (SNB-75; read-out: pTGI (converted)) was 11.2 µM and the GI50 (SNB-19) was 0.372 µM. The GI50 (SF-539) was 0.0288 µM, the LC50 (SF-539) was 2.69 µM and the TGI (SF-539; read-out: pTGI (converted)) was 0.295 µM. It also gave a GI50 (SF-295 [3]) of 0.0331 µM, an LC50 (SF-295 [3]) of 66.1 µM and a TGI (SF-295 [3]; read-out: pTGI (converted)) of 1.35 µM. For the same compound, the GI50 (SF-268) was 0.214 µM, the LC50 (SF-268) was 39.8 µM and the TGI (SF-268; read-out: pTGI (converted)) was 11.5 µM. The GI50 (KM12) was 0.275 µM, the LC50 (KM12) was 28.8 µM and the TGI (KM12; read-out: pTGI (converted)) was 5.25 µM. The GI50 (HCT-15) was 0.182 µM, the LC50 (HCT-15) was 26.3 µM and the TGI (HCT-15; read-out: pTGI (converted)) was 2.88 µM. For the same compound, the GI50 (HCT-116) was 0.0468 µM, the CC50 (HCT-116; [5]) was 47.9 µM and the TGI (HCT-116; read-out: pTGI (converted)) was 8.13 µM. For the same compound, the GI50 (NCI-H522) was 1.32 µM, the LC50 (50% lethal concentration) (NCI-H522) was over 100 µM and the TGI (NCI-H522; read-out: pTGI (converted)) was 24 µM. For the same compound, the GI50 (NCI-H322M) was 0.933 µM, the TGI (NCI-H322M; read-out: pTGI (converted)) was 28.8 µM and the GI50 (NCI-H23) was 1.29 µM. It also gave an LC50 (NCI-H23) of 81.3 µM, a TGI (NCI-H23; read-out: pTGI (converted)) of 19.5 µM and a GI50 (NCI-H226) of 0.692 µM. The LC50 (NCI-H226) was over 100 µM, the TGI (NCI-H226; read-out: pTGI (converted)) was 3.55 µM and the GI50 (HOP-92) was 1.51 µM. It also gave an LC50 (HOP-92) of over 100 µM, a TGI (HOP-92; read-out: pTGI (converted)) of 24 µM and a GI50 (HOP-62) of 0.0513 µM. For the same compound, the LC50 (HOP-62) was 13.8 µM, the TGI (HOP-62; read-out: pTGI (converted)) was 0.603 µM and the GI50 (EKVX) was 0.447 µM. It also gave an LC50 (EKVX) of over 100 µM, a TGI (EKVX; read-out: pTGI (converted)) of 17.4 µM and a GI50 [4] of 0.0174 µM. For the same compound, the LC50 [4] was over 100 µM, the GI50 (MOLT-4) was 0.0457 µM and the LC50 (MOLT-4) was over 100 µM. It also gave a TGI (MOLT-4; read-out: pTGI (converted)) of 18.6 µM, a GI50 (HL-60(TB)) of 0.251 µM and a CC50 (HL-60(TB); [5]) of over 100 µM. For the same compound, the TGI (HL-60(TB); read-out: pTGI (converted)) was 38.9 µM, the GI50 (CCRF-CEM) was 0.148 µM and the CC50 (CCRF-CEM; [5]) was over 100 µM. For the same compound, the TGI (CCRF-CEM; read-out: pTGI (converted)) was 18.6 µM, the GI50 (SK-OV-3) was 11.5 µM and the LC50 (SK-OV-3) was over 100 µM. For the same compound, the TGI (SK-OV-3; read-out: pTGI (converted)) was 97.7 µM, the GI50 (786-0) was 0.0102 µM and the LC50 (786-0) was 2.88 µM. The TGI (786-0; read-out: pTGI (converted)) was 0.0537 µM, the GI50 (ACHN) was 0.309 µM and the CC50 (ACHN; [5]) was 43.7 µM. The TGI (ACHN; read-out: pTGI (converted)) was 15.8 µM, the GI50 (CAKI-1) was 0.0708 µM and the LC50 (CAKI-1) was over 100 µM. The TGI (CAKI-1; read-out: pTGI (converted)) was 17.8 µM, the GI50 (RXF 393) was 0.01 µM and the CC50 (RXF 393; [5]) was 8.32 µM. For the same compound, the TGI (RXF 393; read-out: pTGI (converted)) was 0.0891 µM, the GI50 (SN12C) was 0.741 µM and the LC50 (SN12C) was over 100 µM. It also gave a TGI (SN12C; read-out: pTGI (converted)) of 36.3 µM, a GI50 (TK-10) of 6.31 µM and an LC50 (TK-10) of 74.1 µM. The TGI (TK-10; read-out: pTGI (converted)) was 25.1 µM, the GI50 (UO-31) was 0.0468 µM and the CC50 (UO-31; [5]) was 74.1 µM. For the same compound, the TGI (UO-31; read-out: pTGI (converted)) was 2.4 µM, the GI50 (MCF7) was 0.0427 µM and the CC50 (MCF7; [5]) was over 100 µM. The TGI (MCF7; read-out: pTGI (converted)) was 2.4 µM, the GI50 (NCI/ADR-RES) was 2.34 µM and the CC50 (NCI/ADR-RES; [5]) was over 100 µM. For the same compound, the TGI (NCI/ADR-RES; read-out: pTGI (converted)) was 47.9 µM, the GI50 (MDA-MB-435) was 0.501 µM and the LC50 (MDA-MB-435) was over 100 µM. For the same compound, the TGI (MDA-MB-435; read-out: pTGI (converted)) was 24 µM, the GI50 (BT-549) was 0.363 µM and the CC50 (BT-549; [5]) was over 100 µM. For the same compound, the TGI (BT-549; read-out: pTGI (converted)) was 28.8 µM, the GI50 (T47D) was 2.04 µM and the CC50 (T47D; [5]) was over 100 µM. For the same compound, the GI50 (MDA-MB-468) was 0.851 µM, the LC50 (MDA-MB-468) was 57.5 µM and the TGI (MDA-MB-468; read-out: pTGI (converted)) was 4.37 µM.
